Screening results (PubChem)
Compounds with a hit are over-represented: about 1.6% of the library has one in this group of screens.
GSTO1 counter = inhibitors of recombinant GSTO1, primary screen, counter-screen for RBBP9 inhibitor project, biochemical, fluorescence polarization. inhibition, % at 5.96 µM. actives 1.1% (n = 300,000). activity-based probe fluorescence polarization. AID 1974, 2009. Glutathione S-transferase omega-1 (Homo sapiens), P78417;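 active = inhibition above the campaign mean inhibition plus 3 SD, cut at about 35% in these data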
Target sequence (P78417 whole entry, looked up): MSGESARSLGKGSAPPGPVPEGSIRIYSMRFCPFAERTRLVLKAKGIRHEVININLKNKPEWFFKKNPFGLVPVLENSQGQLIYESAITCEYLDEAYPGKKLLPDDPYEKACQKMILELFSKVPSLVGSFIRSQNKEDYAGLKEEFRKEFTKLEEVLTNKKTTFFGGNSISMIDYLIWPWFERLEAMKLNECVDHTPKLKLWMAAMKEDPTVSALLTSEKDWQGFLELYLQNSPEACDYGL
TDP2 inh = human TDP2 enzyme inhibitors, primary screen, biochemical, epi absorbance, recombinant enzyme | T5PNP hydrolysis, p-nitrophenol absorbance 415 nm | actives 0.34% (n = 370,000) | inhibition, % at 12.8 µM | Tyrosyl-DNA phosphodiesterase 2 (Homo sapiens), O95551 | AID 720702, 2013;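 active = inhibition above the mean of all tested compounds plus 3 SD, set per campaign, cut at about 25% in these data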
Target sequence (O95551 whole entry, looked up): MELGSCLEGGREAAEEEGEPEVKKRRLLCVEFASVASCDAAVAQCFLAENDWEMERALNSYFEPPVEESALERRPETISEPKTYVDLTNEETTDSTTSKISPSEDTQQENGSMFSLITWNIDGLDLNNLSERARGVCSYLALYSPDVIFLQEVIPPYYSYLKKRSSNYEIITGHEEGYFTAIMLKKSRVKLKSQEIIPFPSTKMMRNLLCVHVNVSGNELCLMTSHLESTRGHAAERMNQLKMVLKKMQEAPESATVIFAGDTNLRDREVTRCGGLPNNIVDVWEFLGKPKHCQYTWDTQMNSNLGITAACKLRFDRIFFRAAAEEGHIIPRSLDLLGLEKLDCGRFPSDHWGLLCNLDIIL
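Assay system: recombinant human TDP2 / Reagent: T5PNP substrate at 5 mM, a TopII-DNA adduct mimic / Measured by: epi absorbance from released p-nitrophenol / Evaluation: % inhibition relative to enzyme-containing and enzyme-free wells / Control set: enzyme-free and DMSO wells / Replicates: each compound tested once, singlicate / Schedule: enzyme reaction with compound for 2 h at 37 °C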
PAD4 inh = human PAD4 inhibitors, primary screen, biochemical, fluorescence polarization, 1536-well format. AID 485272, 2010. inhibition, % at 6.36 µM. actives 0.41% (n = 330,000). recombinant PAD4, RCA probe fluorescence polarization. Protein-arginine deiminase type-4 (Homo sapiens), Q9UM07;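 active = percent inhibition above a cutoff equal to the mean of all tested compounds plus 3 SD, cut at about 15% in these data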
Apaf1 inhib = inhibitors of human Apaf-1 apoptosome, primary screen, biochemical, DEVD-Rh110 fluorescence, uHTS. actives 0.71% (n = 330,000). reconstituted apoptosome caspase-3 activity. AID 489030, 2010. inhibition, % at 20 µM. Apoptotic protease-activating factor 1 (Homo sapiens), O14727; active = inhibition of at least 40% at 20 µM
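Material: cell-free apoptosome with Apaf-1, procaspase-3 and caspase-9; Buffer or medium: Hepes pH 7.5 with detergent and BSA; Reagent: cytochrome c trigger plus (Z-DEVD)2-Rh110 caspase-3 substrate; Times: compound with Apaf-1, dATP, procaspase-3 30 min, then 50 min reaction, room temperature; Technique: Rh110 fluorescence intensity.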
UBC9 SUMO inh = inhibitors of in vitro SUMOylation cascade, primary screen, biochemical, HTRF, uHTS; HTRF SUMOylation assay, SAE1/SAE2 + UBC9; inhibition, % at 35 µM; actives 0.36% (n = 290,000); AID 2006, 2009; in the data active = inhibition above about 50%, passing the limit was not always enough; inconclusive = no clear call, values can overlap the other calls
GASC-1 inh = inhibitors of GASC-1 histone demethylase, primary screen, biochemical, fluorescence, DELFIA europium | GST-JMJD2C(1-420) H3K9me3 demethylation | inhibition, % at 2.35 µM | actives 0.069% (n = 330,000) | Lysine-specific demethylase 4C (Homo sapiens), Q9H3R0;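 active = more than half of a compound's replicate wells show inhibition beyond 50%, single wells judged on their own value; inconclusive = some, but no more than half, of replicates pass 50% inhibition; inactive = no replicate passes 50% inhibition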;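 note: signal counts dimethyl H3K9 product captured on neutravidin plate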
PAD4 confirm = human PAD4 inhibitors, confirmation, biochemical, fluorescence polarization. shares compounds with PAD4 inh. recombinant PAD4, RCA probe fluorescence polarization. inhibition, % at 6.36 µM. actives 28% (n = 1,200). AID 488796, 2010;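 active = mean inhibition across replicates above the hit cutoff set by the earlier primary screen, cut at about 15% in these data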;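 note: inhibitors block active-site labeling by the probe so polarization falls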
Apaf-1 inh conf = Apaf-1 inhibitors, single-dose retest, confirmation, biochemical, fluorescence, DEVD-Rh110, 20 µM. shares compounds with Apaf1 inhib. reconstituted apoptosome, caspase-3 DEVD-Rh110 fluorescence. inhibition, % at 20 µM. actives 25% (n = 1,800). AID 504614, 2011;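 active = mean inhibition of at least 40% at 20 µM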
Rh110 quench = Rh110 fluorescence interference by putative Apaf-1 inhibitors, confirmation, artefact control for Apaf-1 inhibitor project, biochemical, 20 µM | shares compounds with Apaf1 inhib | quenched caspase reaction | activation (fluorescence interference), % at 20 µM | 1,800 tested, under 10 active | AID 504615, 2011;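 active = signal rise of 40% or more at 20 µM, treated as a fluorescence artifact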
Apaf1 inh interf = fluorescence interference of Apaf-1 inhibitor hits, dose response, artefact control for Apaf-1 inhibitor project | shares compounds with Apaf1 inhib | IC50, µM | 460 tested, under 10 active | fluorescence interference counterscreen, Apaf-1 assay format | AID 588538, 2011; call rule not given here
TDP2 inh conf = human TDP2 enzyme inhibitors, retest, confirmation, biochemical, epi absorbance, recombinant enzyme; shares compounds with TDP2 inh; inhibition, % at 12.8 µM; absorbance read-out; actives 22% (n = 1,100); AID 743263, 2014; in the data active = inhibition above about 25%
A number is an active result; - = inactive; ? = inconclusive; . = not tested or not shown.

SMILES | GSTO1 counter | TDP2 inh | PAD4 inh | Apaf1 inhib | UBC9 SUMO inh | GASC-1 inh | PAD4 confirm | Apaf-1 inh conf | Rh110 quench | others
COc1cc(/C=N\Nc2nncn2N)ccc1OC(C)=O | - | 57 | 31 | - | - | - | - | . | . | TDP2 inh conf=-
Cc1ccccc1-n1nnnc1Sc1nnnn1-c1ccccc1 | - | - | 19.1 | - | - | - | - | . | .
Cc1cc([N+](=O)[O-])nn1CCCC(=O)Nc1ccc2c(c1)OCO2 | - | - | 15.3 | - | - | - | - | . | .
Fc1ccc(CSc2ncnc3scc(-c4ccccc4)c23)cc1 | - | - | - | - | - | - | . | . | .
CCCN1CCN(CCCNC(=O)C2CCN(c3nnc(-n4c(C)ccc4C)s3)CC2)CC1 | - | - | 17.5 | - | - | - | - | . | .
CCN(CCO)c1ccc(NC(=S)Nc2cccc(S(=O)(=O)N(C)C)c2)cc1 | - | 36 | 40 | 43 | - | - | - | - | - | TDP2 inh conf=-
Cc1cc(=O)n(C2CCS(=O)(=O)C2)[nH]1 (stereo not drawn) | 74 | 70 | 80 | - | 90 | - | - | . | . | TDP2 inh conf=26
Cc1cccc(NC(=S)NCc2ccc3c(c2)cc(C)n3C)c1C | - | - | 19 | 66 | - | - | - | - | -
COc1ccc(C2=NN(c3ccccc3)C(=O)/C2=C\c2ccc(O)c(OC)c2)cc1 | 54 | 46 | 67 | 90 | 74 | - | - | - | - | TDP2 inh conf=-
CCn1c(COc2ccc(Cl)cc2)nnc1SCC(=O)Nc1ccc(Oc2ccccc2)cc1 | . | - | . | . | . | . | . | . | .
Cc1nnc(N/N=C\c2ccc(-c3ccccc3[N+](=O)[O-])o2)n1N | 36 | 78 | 35 | . | - | 55 | - | . | . | TDP2 inh conf=-
Cc1cc(=O)oc2c(CN3CCC(C)CC3)c(O)c(Cl)cc12 | - | - | 32.6 | - | - | . | 21.4 | . | .
O=C(CCC(=O)N1CCN(C2c3ccccc3-c3ccccc32)CC1)Nc1nnc(C(F)(F)F)s1 | . | - | . | . | . | . | . | . | .
CC(C)(C)C(=O)OC12CCCN(C1)/C(=C/c1ccc(Cl)cc1)C2 (stereo not drawn) | . | - | . | . | . | . | . | . | .
COc1cc([N+](=O)[O-])cc(/C=N/NC(=O)C(O)(c2ccccc2)c2ccccc2)c1O | - | - | - | - | - | - | . | . | .
CCOc1cc(N2CCOCC2)c(OCC)cc1NC(=O)CSc1ncccc1C(=O)O | . | 30 | 39 | - | . | - | - | . | . | TDP2 inh conf=-
Cc1ccc(S(=O)(=O)N2CCN(c3ccc4nnc(-c5ccccc5)n4n3)CC2)cc1 | . | - | . | . | - | . | . | . | .
Cc1cc(-c2csc(NCc3ccccc3)n2)c(C)n1C | . | . | . | . | - | . | . | . | .
CCNC(=S)NNC(=O)CSc1nc2ccccc2c(=O)n1-c1ccc(Cl)cc1 | . | - | . | . | . | . | . | . | .
CC(=O)c1cccc(OCc2cc(C(=O)N3CCSCC3)no2)c1 | - | - | 35.0 | - | - | - | - | . | .
Oc1cc(NCCN2CCOCC2)cc2cccnc12 | . | 31 | 31 | 92 | . | . | - | 80 | - | Apaf1 inh interf=-;TDP2 inh conf=-
O=S(=O)(c1cccs1)N1CN(Cc2ccco2)c2nc3ccccc3nc21 | 37 | - | 77 | - | - | - | - | . | .
COc1cc(NC2c3ccccc3C(=O)N2Cc2ccccc2Cl)cc(OC)c1 (stereo not drawn) | - | - | 58.4 | - | - | - | 15.7 | . | .
O=C(OCC#CCSc1nnc(-c2cccc3ccccc23)o1)c1sccc1Cl | . | - | . | . | . | . | . | . | .
Cc1cc(C(=O)O[C@@H]2CCC[C@@]3(C(=O)N(Cc4ccccc4)c4ccccc43)[C@H]2NC(=O)CCc2ccccc2)no1 | . | - | . | . | . | . | . | . | .
SMILES | GSTO1 counter | TDP2 inh | PAD4 inh | Apaf1 inhib | UBC9 SUMO inh | GASC-1 inh | PAD4 confirm | Apaf-1 inh conf | Rh110 quench | others
CC1CCC2(CC1)NC(=O)N(CC(=O)Nc1ccc3[nH]c(=O)[nH]c3c1)C2=O (stereo not drawn) | - | - | - | - | . | - | . | . | .
CCCN1c2cccc3cccc(c23)S1(=O)=O | - | - | - | - | - | - | . | . | .
CCc1ccc(S(=O)(=O)Nc2cc(SCC(=O)O)c(O)c3ccccc23)cc1 | 84 | 51 | 26 | 71 | 101 | ? | - | - | - | TDP2 inh conf=35
Cc1no[n+]([O-])c1COc1cccc(/C=N/Nc2nncn2N)c1 | - | 61 | 32 | - | - | - | - | . | . | TDP2 inh conf=-
COc1ccc(OC)c(/C=N/Nc2nncn2/N=C/c2cc(OC)ccc2OC)c1 | - | 67 | 21 | - | - | - | - | . | . | TDP2 inh conf=-
CCOc1ccc(N=Nc2c(=O)[nH]n3c(C)cc(C)nc23)cc1 | - | - | - | - | - | - | . | . | .
O=C(CCNS(=O)(=O)c1cccc(C(F)(F)F)c1)NCc1ccco1 | . | - | 27 | - | . | - | - | . | .
O=c1cc(-c2ccc(Cl)c(Cl)c2)[nH][nH]1 | - | 57 | 51 | - | - | - | - | . | . | TDP2 inh conf=-
C#CCN1CC(N(C)CCOC(=O)c2cccs2)CS1(=O)=O (stereo not drawn) | . | - | . | . | . | . | . | . | .
COc1ccc(-c2cc(=O)[nH][nH]2)cc1 | - | 61 | 56 | - | - | - | - | . | . | TDP2 inh conf=-
COc1ccc(Cl)cc1Nc1nc(C)nc2c1oc1ccccc12 | - | - | 15 | - | - | - | - | . | .
COC(CN(C)C(C(=O)NC1CCCCC1)c1ccccc1)OC (stereo not drawn) | - | - | - | - | - | - | . | . | .
CCCCN1CC(=O)N2[C@H](C[C@@]3(n4ccc5ccccc54)c4ccccc4N(S(=O)(=O)c4ccccc4)[C@@H]23)C1=O | . | - | . | . | . | . | . | . | .
